Measurements published in PMC10520980 (European journal of medicinal chemistry, 2022).
Like-named read-outs stand apart in the source and are kept apart here.

How the values were obtained:
NTMT1 and NTMT2 = conditions: cited from earlier work
NTMT1 [1] = target: T1, NTMT1 (Homo sapiens, UniProt Q9BV86); conditions: read-out: cellular IC50; HCT116; cited from earlier work
T1 sequence (Q9BV86 1-223): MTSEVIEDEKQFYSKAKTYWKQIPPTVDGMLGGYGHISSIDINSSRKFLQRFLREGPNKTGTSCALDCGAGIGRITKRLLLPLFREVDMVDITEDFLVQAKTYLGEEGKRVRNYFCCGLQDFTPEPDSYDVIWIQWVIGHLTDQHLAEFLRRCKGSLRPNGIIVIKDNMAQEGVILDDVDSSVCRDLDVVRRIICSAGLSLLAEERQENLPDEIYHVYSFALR

NTMT1 [2] = target: T1, NTMT1; conditions: read-out: cellular IC50; HT29; cited from earlier work
NTMT1 [3] = target: T1, NTMT1; experiment: Degradation of NTMT1 in HCT116; format: cell-based; conditions: for DC50: read-out: DC50, NTMT1 degradation, HCT116, 24 h, Western blot; for fold less potent than degrader 1 (DC50): HCT116
Summary of the method: (§1)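 Cells were seeded at 8×10^4 per well, grown 24 h, then treated with graded concentrations for 24 h or at 50 μM over a time course, with DMSO control. Lysis was in Tris pH 8.0/NaCl/NP-40/Triton buffer, followed by BCA. 20 μg protein was run on 10% SDS-PAGE with PVDF transfer. Membranes were probed with rabbit anti-NTMT1 and anti-β-actin overnight at 4 °C, then chemiluminescence. Densitometry was normalised to DMSO, and DC50 was derived from these values. Triplicates.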

NTMT1 [4] = target: T1, NTMT1; experiment: Degradation of NTMT1 in HT29; format: cell-based; conditions: for DC50: read-out: DC50, NTMT1 degradation, HT29, 24 h, Western blot
Summary of the method: as §1

NTMT2 = NTMT2 (Homo sapiens, UniProt Q5VVY1); experiment: Selectivity: NTMT2 protein level in HCT116 and HT29; format: cell-based; conditions: 24 h
NTMT2, sequence (Q5VVY1 whole entry): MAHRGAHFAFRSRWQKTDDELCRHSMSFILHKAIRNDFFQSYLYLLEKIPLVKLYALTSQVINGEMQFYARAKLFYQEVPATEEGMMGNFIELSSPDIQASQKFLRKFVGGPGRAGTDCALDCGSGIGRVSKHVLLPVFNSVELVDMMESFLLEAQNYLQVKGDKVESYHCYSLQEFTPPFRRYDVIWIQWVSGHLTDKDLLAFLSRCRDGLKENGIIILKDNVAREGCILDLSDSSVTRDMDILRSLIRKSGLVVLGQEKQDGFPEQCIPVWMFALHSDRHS
Summary of the method: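 HCT116 and HT29 cells were treated with a range of degrader concentrations for 24 h. Lysates were resolved by SDS-PAGE, and NTMT1, NTMT2 and β-actin band regions were cut from the same membrane. These were probed with rabbit anti-NTMT1, anti-NTMT2 and anti-actin, then goat anti-rabbit secondary and chemiluminescence. Triplicates.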

HCT116 = experiment: Cytotoxicity, WST-8 assay, HCT116; format: cell-based, human; conditions: HCT116, up to 64 μM, 24 h
Summary of the method: (§2)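 Cells were seeded at 5×10^3 per well and cultured 24 h. They were then exposed to a range of test compound concentrations or DMSO vehicle. A solution of 5 mM WST-8 plus 0.2 mM 1-methoxyphenazinium salt in 150 mM NaCl was added, followed by 3 h at 37 °C in 5% CO₂. Absorbance was read at 490 nm. Triplicates.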

HT29 = experiment: Cytotoxicity, WST-8 assay, HT29; format: cell-based, human; conditions: HT29, up to 64 μM, 24 h
Summary of the method: as §2

ntmt1 KO HCT116 cells = experiment: Cell proliferation assay; format: cell-based, human; conditions: ntmt1 KO HCT116, various concentrations, 72 h
calreticulin (CALR) = experiment: CALR expression by Western blot; format: cell-based, human; conditions: HCT116, 25 μM, 24 h
Summary of the method: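 HCT116 cells were treated at 25 μM for 24 h alongside the inhibitor comparator. Cells were lysed at 4 °C for 1 h in Tris pH 8.0/NaCl/NP-40/Triton X-100 buffer with protease inhibitor, and protein was quantified by BCA. 10 μg protein was run on 8% SDS-PAGE and transferred to PVDF. Blots were probed with rabbit anti-CALR and anti-β-actin, detected by chemiluminescence and quantified by densitometry. Triplicates.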

[5] = target: NTMT1-eGFP fusion protein (Homo sapiens, UniProt Q9BV86); experiment: NTMT1 degradation visualized by fluorescence; format: cell-based; conditions: HCT116, 100 μM, 24 h
Summary of the method: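 HCT116 cells were seeded at 1.5×10^5 per well. After 12 h they were transfected with pEGFP-n1-NTMT1 or empty pEGFP-n1 using Lipofectamine 3000 in reduced-serum medium with 20% FBS, for 8 h. Cells recovered 24 h in complete medium, then received 100 μM degrader or DMSO for 24 h. The GFP fusion was imaged on an inverted fluorescence microscope.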

eGFP = experiment: Control with plasmid expressing only eGFP in HCT116; format: cell-based, human; conditions: HCT116, 100 μM, 24 h

NCCCC[C@H](NC(=O)[C@@H]1CCCN1C(=O)Cc1ccc(O)cc1)C(=O)N[C@@H](CCCN=C(N)N)C(N)=O [BM30]
selectivity toward NTMT1 and NTMT2 (NTMT1 and NTMT2): nonselective inhibitor

NCCCC[C@H](NC(=O)[C@@H]1CCCN1C(=O)Cc1cccc2ccccc12)C(=O)Nc1ccccc1C(N)=O [DC541, (S)-N-((S)-6-amino-1-((2-carbamoylphenyl)amino)-1-oxohexan-2-yl)-1-(2-(naphthalen-1-yl)acetyl)pyrrolidine-2-carboxamide]
IC50 (NTMT1 [1]): > 100 µM | IC50 (NTMT1 [2]): ~30 µM

Cc1ncsc1-c1ccc(CNC(=O)[C@@H]2C[C@@H](O)CN2C(=O)[C@H](C(C)C)N2Cc3ccccc3C2=O)c(OCCNC(=O)c2ccccc2NC(=O)[C@H](CCCCN)NC(=O)[C@@H]2CCCN2C(=O)Cc2cccc3ccccc23)c1 [degrader 1, (2S,4R)-N-(2-(2-(2-((S)-6-amino-2-((S)-1-(2-(naphthalen-1-yl)acetyl)pyrrolidine-2-carboxamido)hexanamido)benzamido)ethoxy)-4-(4-methylthiazol-5-yl)benzyl)-4-hydroxy-1-((S)-3-methyl-2-(1-oxoisoindolin-2-yl)butanoyl)pyrrolidine-2-carbox amide]
NTMT1 degradation after pre-treatment with proteasome inhibitor MG-132 (NTMT1 [3]; HCT116, 1 μM MG-132 for 2 h, then 50 μM compound 24 h): completely abolished | NTMT1 level (Western blot) (NTMT1 [3]; HCT116, 25 μM, 24 h): almost depleted | NTMT1 level within 24 h (NTMT1 [3]; HCT116, 50 μM, 24 h): almost completely depleted | DC50 (NTMT1 [3]): 7.53 µM | onset of pronounced change of NTMT1 levels (NTMT1 [4]; HT29, 50 μM): not observed until 6 h | DC50 (NTMT1 [4]): 18.1 µM | degradation of NTMT2 (NTMT2; HCT116, various concentrations): cannot induce degradation of NTMT2 | degradation of NTMT2 (NTMT2; HT29, various concentrations): cannot induce degradation of NTMT2 | cytotoxicity (cell viability, WST-8) (HCT116): No significant cytotoxicity | cytotoxicity (cell viability, WST-8) (HT29): No significant cytotoxicity | antiproliferative effect on ntmt1 KO cells (ntmt1 KO HCT116 cells): neither compound displayed an antiproliferative effect | CALR expression relative to inhibitor 4 (Western blot) (calreticulin (CALR)): ~ 1.4 fold | fluorescence of NTMT1-eGFP fusion protein [5]: most fluorescence signals were lost | fluorescence of eGFP only (control plasmid) (eGFP): did not show obvious reduction of fluorescence

Cc1ncsc1-c1ccc(CNC(=O)[C@@H]2C[C@@H](O)CN2C(=O)[C@H](C(C)C)N2Cc3ccccc3C2=O)c(OCCOCCNC(=O)c2ccccc2NC(=O)[C@H](CCCCN)NC(=O)[C@@H]2CCCN2C(=O)Cc2cccc3ccccc23)c1 [degrader 2, (2S,4R)-N-(2-(2-(2-(2-((S)-6-amino-2-((S)-1-(2-(naphthalen-1-yl)acetyl)pyrrolidine-2-carboxamido)hexanamido)benzamido)ethoxy)ethoxy)-4-(4-methyl-thiazol-5-yl)benzyl)-4-hydroxy-1-((S)-3-methyl-2-(1-oxoisoindolin-2-yl)butanoyl)pyrrolidine-2-carboxamide]
fold less potent than degrader 1 (DC50) (NTMT1 [3]): ≥ 9 fold | DC50 (NTMT1 [3]): 79.7 µM | DC50 (NTMT1 [4]): 53.7 µM

Cc1ncsc1-c1ccc(CNC(=O)[C@@H]2C[C@@H](O)CN2C(=O)[C@H](C(C)C)N2Cc3ccccc3C2=O)c(OCCOCCOCCOCCNC(=O)c2ccccc2NC(=O)[C@H](CCCCN)NC(=O)[C@@H]2CCCN2C(=O)Cc2cccc3ccccc23)c1 [degrader 3, (2S,4R)-N-(2-((1-(2-((S)-6-amino-2-((S)-1-(2-(naphthalen-1-yl)acetyl)pyrrolidine-2-carboxamido)hexanamido)phenyl)-1-oxo-5,8,11-trioxa-2-azatridecan-13-yl)oxy)-4-(4-methylthiazol-5-yl)benzyl)-4-hydroxy-1-((S)-3-methyl-2-(1-oxoisoindolin-2-yl)butanoyl)pyrrolidine-2-carboxamide]
fold less potent than degrader 1 (DC50) (NTMT1 [3]): ≥ 9 fold | DC50 (NTMT1 [3]): 66.4 µM | DC50 (NTMT1 [4]): 53.7 µM

Cc1ncsc1-c1ccc(CNC(=O)[C@@H]2C[C@H](O)CN2C(=O)[C@H](C(C)C)N2Cc3ccccc3C2=O)c(OCCNC(=O)c2ccccc2NC(=O)[C@H](CCCCN)NC(=O)[C@@H]2CCCN2C(=O)Cc2cccc3ccccc23)c1 [inhibitor 4, (2S,4S)-N-(2-(2-(2-((S)-6-amino-2-((S)-1-(2-(naphthalen-1-yl)acetyl)pyrrolidine-2-carboxamido)hexanamido)benzamido)ethoxy)-4-(4-methylthiazol-5-yl)benzyl)-4-hydroxy-1-((S)-3-methyl-2-(1-oxoisoindolin-2-yl)butanoyl)-pyrrolidine-2-carboxamide]
NTMT1 level relative to DMSO control (NTMT1 [3]; HCT116, 50 μM, 24 h): unable to reduce NTMT1 levels | NTMT1 level relative to DMSO control (NTMT1 [4]; HT29, 50 μM, 24 h): unable to reduce NTMT1 levels | cytotoxicity (cell viability, WST-8) (HCT116): No significant cytotoxicity | cytotoxicity (cell viability, WST-8) (HT29): No significant cytotoxicity | antiproliferative effect on ntmt1 KO cells (ntmt1 KO HCT116 cells): neither compound displayed an antiproliferative effect
